Consider 9 compounds from ChEMBL document CHEMBL1128267, “Dicationic diarylfurans as anti-Pneumocystis carinii agents” (J Med Chem, 1995).

Series [1] has as its target DNA topoisomerase II (Giardia lamblia). The series can be described thus: Inhibitory activity for 50% on topoisomerase II isolated from Giardia lamblia.
A further series has as its system Giardia intestinalis. In words: Inhibitory activity for 50% on growth of Giardia lamblia in cell culture. The format is functional, organism-based. The following applies: Giardia duodenalis.
Series [2] deals with Pneumocystis carinii. In words: In vivo activity against pneumocystis carinii was determined as toxicity which indicates the death of animals at a dose of 4.8 uM/Kg/day. The format is organism-based. The essentials:
(§1)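 Dosing intravenous unless otherwise noted; daily dose in μM/kg/day. Toxicity graded on a numerical severity scale where higher scores mean more severe toxicity and scores above 2 mean some animals died.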

Series [3] deals with Pneumocystis carinii. The series can be described thus: In vivo activity against pneumocystis carinii was determined as toxicity which indicates the death of animals and counted cysts in a blinding protocol in lung tissue reported as % of saline treated control at a dose of 4.8 uM/Kg/day. The format is organism-based. In outline:
(§2)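 Dosed intravenously unless otherwise marked (some oral). Toxicity graded on a severity scale where larger values are more severe and values above 2 mean some animals died. Cysts in lung tissue counted under a blinded protocol and expressed as percent of saline-treated controls.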

Series [4] concerns Pneumocystis carinii. The series can be described thus: In vivo activity against pneumocystis carinii was determined as toxicity which indicates the death of animals and counted cysts in a blinding protocol in lung tissue reported as % of saline treated control at a dose of 2.3 uM/Kg/day. The format is organism-based. In outline: as §2
The test system of series [5] is Pneumocystis carinii. The series can be described thus: In vivo activity against pneumocystis carinii was determined as toxicity which indicates the death of animals at a dose of 2.3 uM/Kg/day. The format is organism-based. In outline:
as §1

Series [6] deals with Pneumocystis carinii. In words: In vivo activity against pneumocystis carinii was determined as toxicity which indicates the death of animals at a dose of 0.18 uM/Kg/day. The format is organism-based. In outline:
as §1

For series [7], the system named is Pneumocystis carinii. In words: In vivo activity against pneumocystis carinii was determined as toxicity which indicates the death of animals and counted uM/Kg/day. The format is organism-based. The essentials: as §2
Series [8] has as its system Pneumocystis carinii. The series can be described thus: In vivo activity against pneumocystis carinii was determined as toxicity which indicates the death of animals and counted cysts in a blinding protocol in lung tissue reported as % of saline treated control at a dose of 9.2 uM/Kg/day. The format is organism-based. In outline: as §2
Series [9] deals with Pneumocystis carinii. The series can be described thus: In vivo activity against pneumocystis carinii was determined as toxicity which indicates the death of animals at a dose of 9.2 uM/Kg/day. The format is organism-based. In outline:
as §1

Series [10] concerns Pneumocystis carinii. The series can be described thus: In vivo activity against pneumocystis carinii was determined as toxicity which indicates the death of animals and counted cysts in a blinding protocol in lung tissue reported as % of saline treated control at a dose of 10.9 uM/Kg/day). The format is organism-based. The essentials:
as §2

Series [11] concerns Pneumocystis carinii. The series can be described thus: In vivo activity against pneumocystis carinii was determined as toxicity which indicates the death of animals at a dose of 10.9 uM/Kg/day. The format is organism-based. The essentials:
as §1

The subject of series [12] is Pneumocystis carinii. The series can be described thus: In vivo activity against pneumocystis carinii was determined as toxicity which indicates the death of animals and counted cysts in a blinding protocol in lung tissue reported as % of saline treated control at a dose of 13.3 (uM/kg/day). The format is organism-based. The essentials: as §2
Series [13] relates to Pneumocystis carinii. The series can be described thus: In vivo activity against pneumocystis carinii was determined as toxicity which indicates the death of animals and counted cysts in a blinding protocol in lung tissue reported as % of saline treated control at a dose of 66.3 (uM/kg/day). The format is organism-based. The essentials:
as §2

Series [14] has as its system Pneumocystis carinii. The series can be described thus: In vivo activity against pneumocystis carinii was determined as toxicity which indicates the death of animals at a dose of 0.27 (uM/kg/day). The format is organism-based. The essentials:
as §1

Series [15] relates to Pneumocystis carinii. In words: In vivo activity against pneumocystis carinii was determined as toxicity which indicates the death of animals at a dose of 13.3 (uM/kg/day). The format is organism-based. The essentials:
as §1

The subject of series [16] is Pneumocystis carinii. In words: In vivo activity against pneumocystis carinii was determined as toxicity which indicates the death of animals at a dose of 66.3 (uM/kg/day). The format is organism-based. In outline:
as §1

In series [17] the test system is Pneumocystis carinii. The series can be described thus: In vivo activity against pneumocystis carinii was determined as toxicity which indicates the death of animals and counted cysts in a blinding protocol in lung tissue reported as % of saline treated control at a dose of 0.027 (uM/kg/day). The format is organism-based. In outline:
as §2

In series [18] the test system is Pneumocystis carinii. In words: In vivo activity against pneumocystis carinii was determined as toxicity which indicates the death of animals and counted cysts in a blinding protocol in lung tissue reported as % of saline treated control at a dose of 2.7 (uM/kg/day). The format is organism-based. The essentials: as §2
Series [19] relates to Pneumocystis carinii. In words: In vivo activity against pneumocystis carinii was determined as toxicity which indicates the death of animals at a dose of 2.7 (uM/kg/day). The format is organism-based. The essentials: as §1
Series [20] deals with Pneumocystis carinii. The series can be described thus: In vivo activity against pneumocystis carinii was determined as toxicity which indicates the death of animals and counted cysts in a blinding protocol in lung tissue reported as % of saline treated control at a dose of 0.27 (uM/kg/day). The format is organism-based. In outline:
as §2

The test system of series [21] is Pneumocystis carinii. The series can be described thus: In vivo activity against pneumocystis carinii was determined as toxicity which indicates the death of animals at a dose of 0.027 (uM/kg/day). The format is organism-based. The essentials: as §1
Series [22] has as its system Pneumocystis carinii. The series can be described thus: In vivo activity against pneumocystis carinii was determined as toxicity which indicates the death of animals at a dose of 23.3 uM/Kg/day. The format is organism-based. The essentials:
as §2

The test system of series [23] is Pneumocystis carinii. In words: In vivo activity against pneumocystis carinii was determined as toxicity which indicates the death of animals and counted cysts in a blinding protocol in lung tissue reported as % of saline treated control at a dose of 23.3 uM/Kg/day. The format is organism-based. In outline: as §2
Series [24] relates to Pneumocystis carinii. In words: In vivo activity against pneumocystis carinii was determined as toxicity which indicates the death of animals and counted cysts in a blinding protocol in lung tissue reported as % of saline treated control at a dose of 22.1 (uM/kg/day). The format is organism-based. In outline:
as §2

Series [25] has as its system Pneumocystis carinii. In words: In vivo activity against pneumocystis carinii was determined as toxicity which indicates the death of animals at a dose of 22.1 (uM/kg/day). The format is organism-based. In outline:
as §1

For the compound `Cl.Cl.OCCN1CCN=C1c1ccc(-c2ccc(-c3ccc(C4=NCCN4CCO)cc3)o2)cc1`, the figures for the concentration for half-maximal inhibition (IC50) (in series [1]; with Giardia intestinalis) were 20000 nM and 4600 nM, respectively. Moreover, the “No. of dead animals” value in the series with Pneumocystis carinii [2] came out at 3. Also, in the series with Pneumocystis carinii [3], the Control was determined as 107.3%.

For `Cl.Cl.c1cc(-c2ccc(-c3ccc(C4=NCCCCN4)cc3)o2)ccc1C1=NCCCCN1`, the values for the Control in the series on Pneumocystis carinii [4] and in the series on Pneumocystis carinii [7] were 2.9% and 115.4%, respectively. Besides, the “No. of dead animals” value was determined as 3 in the series with Pneumocystis carinii [5] and 0 in the series on Pneumocystis carinii [6]. Moreover, the results for the IC50 (in [1]; in the series on Giardia intestinalis) were 1500 nM and 930 nM, respectively.

In the series with Pneumocystis carinii [8], `Cl.Cl.c1cc(-c2ccc(-c3ccc(C4=NC5CCCCC5N4)cc3)o2)ccc1C1=NC2CCCCC2N1` (configuration not stated) yielded a Control of 80.5%. Further, the values for the IC50 (in series [1]; in the series with Giardia intestinalis) were 3000 nM and 4000 nM, respectively. In the series on Pneumocystis carinii [9], the “No. of dead animals” value was found to be 1.

For the compound `CCN1CCN=C1c1ccc(-c2ccc(-c3ccc(C4=NCCN4CC)cc3)o2)cc1.Cl.Cl`, the figures for the concentration for half-maximal inhibition (IC50) (in series [1]; with Giardia intestinalis) were 25000 nM and 3300 nM, respectively.

Consider `Cl.Cl.c1cc(-c2ccc(-c3ccc(C4=NCCCN4)cc3)o2)ccc1C1=NCCCN1`, for which, in the series with Pneumocystis carinii [10], the Control was determined as 0.4%. In addition, the “No. of dead animals” value with Pneumocystis carinii [11] came to 2. In addition, the concentration for half-maximal inhibition (IC50) (usually the point on the concentration scale where inhibition reaches its midpoint) in [1] is 500 nM; in the series with Giardia intestinalis, 85 nM.

Take `Cl.Cl.N=C(N)c1ccc(-c2ccc(-c3ccc(C(=N)N)cc3)o2)cc1`: the Control was 2.1% with Pneumocystis carinii [12]; 28.4% in the series on Pneumocystis carinii [13]; 55.9% in the series with Pneumocystis carinii [17]; 8.3% in the series on Pneumocystis carinii [18]; 4.8% with Pneumocystis carinii [20]. The “No. of dead animals” value in the series on Pneumocystis carinii [14], in the series on Pneumocystis carinii [15], with Pneumocystis carinii [16], with Pneumocystis carinii [19] and in the series on Pneumocystis carinii [21] was 0 in each case.

With `N[C+](N)c1ccc(-c2ccc(-c3ccc([C+](N)N)cc3)o2)cc1`, the 50% inhibitory concentration (IC50) in the series with Giardia intestinalis worked out at 440 nM.

With `Cl.c1cc(-c2ccc(-c3ccc(C4=NCCN4)cc3)o2)ccc1C1=NCCN1`, the IC50 in series [1] amounted to 3000 nM; in the series on Giardia intestinalis it was 1950 nM. Further, in the series with Pneumocystis carinii [22], the Toxicity was 2 number of dead animals. For the same compound, in the series with Pneumocystis carinii [23], the Control came out at 35.4%.

The compound `N=C(N)c1ccc(OCCCCCOc2ccc(C(=N)N)cc2)cc1` [PENTAMIDINE] registered a Control with Pneumocystis carinii [24] of 3.66%. In addition, the “No. of dead animals” value with Pneumocystis carinii [25] was 2.
